Data on 21 compounds can be found in ChEMBL document CHEMBL1157000, “Aminofurazans as potent inhibitors of AKT kinase” (Bioorg Med Chem Lett, 2009).

Structures are written as SMILES.

The target in assay [1] is RAC-alpha serine/threonine-protein kinase (Homo sapiens, UniProt P31749). Kind of assay: Inhibition of AKT.
Assay [2] has as its target RAC-gamma serine/threonine-protein kinase (Homo sapiens, UniProt Q9Y243). Nature of the assay: Inhibition of AKT3.
In the next assay the test system is BT-474. Nature of the assay: Antiproliferative activity against human BT474 cells. The format is functional, cell-based. The method, boiled down: (§1)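 Cell proliferation inhibition in tumour lines (BT474, LNCaP) and non-tumour HFF cells; values are the mean of at least two experiments.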
In a further assay the test system is LNCaP. Kind of assay: Antiproliferative activity against human LNCAP cells. Format: functional, cell-based. The method, boiled down:
as §1

The next assay relates to HFF. Nature of the assay: Antiproliferative activity against human HFF cells. Format: functional, cell-based. The method, boiled down:
as §1

The test system of the next assay is Mus musculus. Nature of the assay: Inhibition of GSK3B phosphorylation in human BT474 cells xenografted in ip dosed mouse. Format: functional, organism-based. Conditions: BT-474. The method, boiled down:
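Mice bearing BT474 xenografts were dosed ip at […], 12.5 or 25 mg/kg, with a vehicle control group. GSK3b phosphorylation in the tumours was the read-out.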
On the technique in general: In xenograft studies the graft and the host belong to different species.

RAC-gamma serine/threonine-protein kinase, sequence (Q9Y243 whole entry): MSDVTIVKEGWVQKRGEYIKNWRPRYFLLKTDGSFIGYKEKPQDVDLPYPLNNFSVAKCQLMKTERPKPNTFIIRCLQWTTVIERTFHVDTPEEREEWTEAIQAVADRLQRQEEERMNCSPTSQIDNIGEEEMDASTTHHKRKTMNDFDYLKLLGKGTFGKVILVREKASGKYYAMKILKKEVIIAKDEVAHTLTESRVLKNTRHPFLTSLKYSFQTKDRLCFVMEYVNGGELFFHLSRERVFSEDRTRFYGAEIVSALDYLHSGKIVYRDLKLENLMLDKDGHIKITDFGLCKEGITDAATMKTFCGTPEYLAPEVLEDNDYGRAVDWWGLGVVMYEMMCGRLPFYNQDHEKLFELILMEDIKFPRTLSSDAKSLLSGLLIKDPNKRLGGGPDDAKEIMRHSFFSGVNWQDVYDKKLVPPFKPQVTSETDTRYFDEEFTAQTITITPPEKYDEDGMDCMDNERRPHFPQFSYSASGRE
RAC-alpha serine/threonine-protein kinase, sequence (P31749 whole entry): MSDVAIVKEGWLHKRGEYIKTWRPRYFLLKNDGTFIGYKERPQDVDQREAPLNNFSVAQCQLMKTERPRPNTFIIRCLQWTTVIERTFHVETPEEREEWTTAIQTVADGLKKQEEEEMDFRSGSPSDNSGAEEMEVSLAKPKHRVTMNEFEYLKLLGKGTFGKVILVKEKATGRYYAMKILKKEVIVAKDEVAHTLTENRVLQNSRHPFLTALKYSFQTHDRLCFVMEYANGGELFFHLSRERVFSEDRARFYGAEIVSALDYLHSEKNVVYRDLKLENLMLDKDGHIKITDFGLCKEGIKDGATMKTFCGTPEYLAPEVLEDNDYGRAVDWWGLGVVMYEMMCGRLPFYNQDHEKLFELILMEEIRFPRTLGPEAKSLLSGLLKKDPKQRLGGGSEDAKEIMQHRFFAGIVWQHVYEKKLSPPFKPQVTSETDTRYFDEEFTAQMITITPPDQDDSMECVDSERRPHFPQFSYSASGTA

Turning to `CCn1c(-c2nonc2N)nc2c(C#CC(C)(C)O)nc(O[C@@H](CN)c3ccccc3)cc21`, the IC50 (commonly the concentration at which inhibition is half-maximal) was 1 nM in assay [1]; 1 nM in assay [2]; 35 nM in the assay on BT-474; 27 nM in the assay on LNCaP; 519 nM in the assay on HFF. Further, the affinity in assay [1] corresponds to a Ki of 0.4 nM. For the same compound, the inhibition entry in the assay with Mus musculus is “Dose-dependent effect”.

For `CCn1c(-c2nonc2N)nc2c(C#CC(C)(C)O)nc(OCCNC)cc21`, the IC50 in assay [1] is 12 nM; in the assay on BT-474, 3190 nM; in the assay with LNCaP, 896 nM; in the assay with HFF, 17000 nM.

In the case of `CCn1c(-c2nonc2N)nc2c(C#CC(C)(C)O)nc(CCN)cc21`, the half-inhibitory concentration (IC50) worked out at 4 nM in assay [1], 1090 nM in the assay with BT-474, 2020 nM in the assay with LNCaP and 24000 nM with HFF.

Turning to `CCn1c(-c2nonc2N)nc2c(C#CC(C)(C)O)ncc(OC[C@H]3CCCNC3)c21` [GSK-690693], the IC50 in the assay on BT-474 is 69 nM; in the assay with LNCaP it was 21 nM; in the assay on HFF, more than 23000 nM.

Take `CCn1c(-c2nonc2N)nc2c(C#CC(C)(C)O)nc(OC[C@H](N)c3ccccc3)cc21` [GSK-943949A]: the IC50 is 3 nM in assay [1]; 17 nM in assay [2]; 2100 nM with BT-474; 124 nM in the assay with LNCaP; 5000 nM with HFF.

In the case of `CCn1c(-c2nonc2N)nc2c(C#CC(C)(C)O)nc(CN)cc21`, the half-maximal inhibitory concentration (IC50) in assay [1] was 6 nM; with BT-474, 806 nM; in the assay with LNCaP it was 296 nM; in the assay with HFF, 24000 nM.

Regarding `CCn1c(-c2nonc2N)nc2c(C#CC(C)(C)O)nc(OCCCN)cc21`, the IC50 in assay [1] was 16 nM; in the assay on BT-474, 7120 nM; with LNCaP, 3180 nM; in the assay with HFF it was 30000 nM. Moreover, the inhibitory constant (Ki) (usually a measure of affinity in units of concentration, obtained from inhibition or displacement) in assay [1] was 115 nM.

Consider `CCn1c(-c2nonc2N)nc2c(C#CC(C)(C)O)nc(O[C@H](CN)c3ccccc3)cc21`, for which the IC50 amounted to 3 nM in assay [1], 124 nM with BT-474, 68 nM in the assay on LNCaP and 20000 nM with HFF. The compound also returned a Ki in assay [1] of 3 nM.

Take `CCn1c(-c2nonc2N)nc2c(C#CC(C)(C)O)nc(OC[C@H](C)N)cc21`: the concentration for half-maximal inhibition (IC50) in assay [1] was found to be 13 nM; with BT-474 it was 4860 nM; in the assay with LNCaP, 560 nM; in the assay on HFF it was 28000 nM.

For the compound `CCn1c(-c2nonc2N)nc2c(C#CC(C)(C)O)nc(OC[C@@H](N)Cc3ccccc3)cc21`, the IC50 worked out at 3 nM in assay [1], 1500 nM in the assay on BT-474, 101 nM in the assay on LNCaP and 7000 nM in the assay with HFF.

As for `CCn1c(-c2nonc2N)nc2c(C#CC(C)(C)O)nc(CN3CCCC3)cc21` [GSK-1000163A], the concentration for half-maximal inhibition (IC50) worked out at 6 nM in assay [1]; 22 nM in assay [2]; 1250 nM in the assay on BT-474; 313 nM in the assay with LNCaP; 30000 nM in the assay on HFF.

In the case of `CCn1c(-c2nonc2N)nc2c(C#CC(C)(C)O)nc(OCCCCN)cc21`, the half-inhibitory concentration (IC50) in assay [1] was 63 nM; with BT-474, 20000 nM; with LNCaP it was 6160 nM; in the assay on HFF, 30000 nM.

Take `CCn1c(-c2nonc2N)nc2c(C#CC(C)(C)O)nc(O[C@H](CCN)c3ccccc3)cc21`: the IC50 in assay [1] stood at 4 nM; in assay [2], 65 nM; with BT-474 it was 224 nM; in the assay with LNCaP, 85 nM; in the assay on HFF, 29000 nM. In addition, the Ki in assay [1] was 1.9 nM.

As for `CCn1c(-c2nonc2N)nc2c(C#CC(C)(C)O)nc(OCCN)cc21`, the IC50 in assay [1] came to 5 nM; in assay [2] it was 43 nM; in the assay on BT-474, 1080 nM; with LNCaP, 497 nM; in the assay with HFF, 5000 nM. In addition, the inhibition constant (Ki) in assay [1] worked out at 6 nM.

With `CCn1c(-c2nonc2N)nc2c(C#CC(C)(C)O)nc(O[C@@H](CCN)c3ccccc3)cc21`, the IC50 in assay [1] amounted to 2 nM; with BT-474, 1 nM; with LNCaP, 5 nM; in the assay on HFF it was 11000 nM. Moreover, affinity in assay [1] was put at a Ki of 0.2 nM.

For `CCn1c(-c2nonc2N)nc2c(C#CC(C)(C)O)nc(CNC)cc21`, the IC50 in assay [1] stood at 3 nM; in the assay with BT-474, 439 nM; with LNCaP it was 201 nM; in the assay with HFF it was 5900 nM.

As for `CCn1c(-c2nonc2N)nc2c(C#CC(C)(C)O)nc(OC[C@@H](C)N)cc21`, the half-maximal inhibitory concentration (IC50) was found to be 8 nM in assay [1], 860 nM with BT-474, 220 nM in the assay with LNCaP and 17000 nM in the assay on HFF.

For `CCn1c(-c2nonc2N)nc2c(C#CC(C)(C)O)nc(CN(C)C)cc21`, the IC50 in assay [1] came to 2 nM; in the assay with BT-474, 357 nM; with LNCaP, 114 nM; in the assay on HFF, 30000 nM.

For `CCn1c(-c2nonc2N)nc2c(C#CC(C)(C)O)nc(OC[C@H](N)Cc3ccccc3)cc21`, the 50% inhibitory concentration (IC50) in assay [1] came out at 0.6 nM; in assay [2] it was 3 nM; in the assay on BT-474 it was 742 nM; in the assay with LNCaP, 20 nM; with HFF, 8000 nM. Further, the affinity in assay [1], expressed as Ki, was 0.2 nM.

As to `CCn1c(-c2nonc2N)nc2c(C#CC(C)(C)O)nc(CCCN)cc21`, the half-inhibitory concentration (IC50) in assay [1] was 3 nM; in assay [2] it was 30 nM; in the assay on BT-474 it was 3520 nM; in the assay with LNCaP, 4720 nM; in the assay with HFF, 23000 nM.

Take `CCn1c(-c2nonc2N)nc2c(C#CC(C)(C)O)nc(OC[C@@H](N)c3ccccc3)cc21` [GSK-938890A]: the IC50 is 5 nM in assay [1]; 49 nM in assay [2]; 3440 nM with BT-474; 176 nM in the assay on LNCaP; 20000 nM with HFF.
